# According to ChEMBL document CHEMBL1926628, “Febrifugine analogue compounds: synthesis and antimalarial evaluation” (Bioorg Med Chem, 2012):
# pIC50: −log10 of the molar value.
# How the values were obtained:
# Plasmodium falciparum [1] = assay: Antimalarial activity against Plasmodium falciparum PH3 infected in human A positive erythrocytes assessed as inhibition of [G-3H]-hypoxanthine uptake after 24 hrs by liquid scintillation counting; format: functional, organism-based; conditions: PH3, 24 h
# [2] = Therapeutic index, ratio of MTD for Sprague-Dawley rat to MCD for blood stage of Plasmodium berghei NK65; conditions: read-out: TI
# Method in brief: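 MCD (minimum clearance dose) comes from rodents infected with blood-stage P. berghei NK65, dosed orally except artesunate, which was given iv. MTD (maximum tolerated dose) comes from Sprague–Dawley rats. Both are in mg/kg. Therapeutic index is MTD divided by MCD.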
# [3] = Acute toxicity in po dosed Sprague-Dawley rat assessed as maximum tolerated dose; format: organism-based; conditions: in vivo
# Plasmodium berghei [4] = assay: Antimalarial activity against blood stage of Plasmodium berghei NK65 infected in po dosed rat assessed as inhibition of parasite growth; format: functional
# Method in brief: (§1)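 Blood-stage Plasmodium berghei NK65 infection in rodents. Compounds were given by the route stated in each line. ED50 is the dose in mg/kg giving 50% parasite growth inhibition relative to the untreated blank control. Procedure follows earlier reports.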
# Plasmodium falciparum [5] = assay: Antimalarial activity against chloroquine-resistant Plasmodium falciparum VS/1 infected in human A positive erythrocytes assessed as inhibition of [G-3H]-hypoxanthine uptake after 24 hrs by liquid scintillation counting; format: functional; conditions: VS/1, 24 h
# Plasmodium falciparum [6] = assay: Antimalarial activity against chloroquine-resistant Plasmodium falciparum K1 infected in human A positive erythrocytes assessed as inhibition of [G-3H]-hypoxanthine uptake after 24 hrs by liquid scintillation counting; format: functional, organism-based; conditions: K1, 24 h
# Plasmodium berghei [7] = assay: Antimalarial activity against blood stage of Plasmodium berghei NK65 infected in po dosed rat assessed as minimum curative dose; format: functional
# Method in brief: (§2)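 Rodents infected with blood-stage Plasmodium berghei NK65 were dosed by the route given in each line. Read-out was the minimum clearance dose (MCD), the lowest dose clearing parasites, reported in mg/kg. Method follows earlier reports.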
# Plasmodium falciparum [8] = assay: Antimalarial activity against Plasmodium falciparum TM4 infected in human A positive erythrocytes assessed as inhibition of [G-3H]-hypoxanthine uptake after 24 hrs by liquid scintillation counting; format: functional, organism-based; conditions: TM4, 24 h
# Plasmodium falciparum [9] = assay: Antimalarial activity against Plasmodium falciparum Dd2 infected in human A positive erythrocytes assessed as inhibition of [G-3H]-hypoxanthine uptake after 24 hrs by liquid scintillation counting; format: functional, organism-based; conditions: Dd2, 24 h
# Rattus norvegicus = organism: Rattus norvegicus; assay: Ratio of compound MTD to febrifugine MTD in Sprague-Dawley rat; format: ADME, organism-based; conditions: in vivo
# Plasmodium falciparum [10] = assay: Antimalarial activity against chloroquine-resistant Plasmodium falciparum TM6 infected in human A positive erythrocytes assessed as inhibition of [G-3H]-hypoxanthine uptake after 24 hrs by liquid scintillation counting; format: functional, organism-based; conditions: TM6, 24 h
# Plasmodium falciparum [11] = assay: Antimalarial activity against chloroquine-sensitive Plasmodium falciparum 3D7 infected in human A positive erythrocytes assessed as inhibition of [G-3H]-hypoxanthine uptake after 24 hrs by liquid scintillation counting; format: functional, organism-based; conditions: 3D7, 24 h
# Plasmodium falciparum [12] = assay: Antimalarial activity against chloroquine-resistant Plasmodium falciparum FVO infected in Aotus monkey assessed as cure rate at 4 mg/kg, po qd for 3 days; format: functional
# Method in brief: (§3)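 Aotus monkeys carrying chloroquine-resistant P. falciparum FVO were dosed orally once daily for 3 days at 2, 4, 8 or 16 mg/kg/day. Dosing began the day after parasitemia reached approximately 5,000 organisms per mm³. Cure means parasitemia cleared with no recrudescence. Cure rate is animals cured over total tested.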
# Plasmodium falciparum [13] = assay: Antimalarial activity against chloroquine-resistant Plasmodium falciparum FVO infected in Aotus monkey assessed as cure rate at 8 mg/kg, po qd for 3 days; format: functional; method in brief: as §3
# Plasmodium falciparum [14] = assay: Antimalarial activity against chloroquine-resistant Plasmodium falciparum FVO infected in Aotus monkey assessed as cure rate at 16 mg/kg, po qd for 3 days; format: functional; method in brief: as §3
# Plasmodium falciparum [15] = assay: Antimalarial activity against chloroquine-resistant Plasmodium falciparum FVO infected in Aotus monkey assessed as cure rate at 2 mg/kg, po qd for 3 days; format: functional; method in brief: as §3
# Plasmodium berghei [16] = assay: Antimalarial activity against blood stage of Plasmodium berghei NK65 infected in iv dosed rat assessed as minimum curative dose; format: functional; method in brief: as §2
# Plasmodium berghei [17] = assay: Antimalarial activity against blood stage of Plasmodium berghei NK65 infected in iv dosed rat assessed as inhibition of parasite growth; format: functional; method in brief: as §1
SMILES,pIC50 (Plasmodium falciparum [1]),selectivity ratio [2],MTD [3] [mg/kg],ED50 (Plasmodium berghei [4]) [mg/kg],pIC50 (Plasmodium falciparum [5]),pIC50 (Plasmodium falciparum [6]),MCD (Plasmodium berghei [7]) [mg/kg],pIC50 (Plasmodium falciparum [8]),pIC50 (Plasmodium falciparum [9]),Ratio (Rattus norvegicus),pIC50 (Plasmodium falciparum [10]),pIC50 (Plasmodium falciparum [11]),Activity (Plasmodium falciparum [12]) [%],Activity (Plasmodium falciparum [13]) [%],Activity (Plasmodium falciparum [14]) [%],Activity (Plasmodium falciparum [15]) [%],MCD (Plasmodium berghei [16]) [mg/kg],ED50 (Plasmodium berghei [17]) [mg/kg]
O=C(Cn1cnc2cccc(C(F)(F)F)c2c1=O)[C@H]1NCC[C@@H]1O,8.49,60,400,0.95,7.95,8.33,6.7,8.13,8.20,> 10,8.60,8.57,,,,,,
O=C(Cn1cnc2cccc(C(F)(F)F)c2c1=O)[C@H]1NCC[C@H]1O,7.67,,,,7.44,7.62,,7.28,7.50,,7.59,7.71,,,,,,
CCO[C@H]1CCN[C@@H]1C(=O)Cn1cnc2cccc(F)c2c1=O,9.74,132,250,0.31,9.60,9.62,1.9,9.66,9.59,,9.77,9.68,67,100,100,50,,
O=C(Cn1cnc2cccc(F)c2c1=O)[C@H]1NCC[C@@H]1O,8.60,63,400,1.1,8.28,8.23,6.3,8.21,8.09,> 10,8.41,8.24,,,,,,
O=C(Cn1cnc2cccc(C(F)(F)F)c2c1=O)[C@@H]1NCC[C@H]1O,8.47,,,,7.96,8.32,,8.14,8.21,,8.57,8.59,,,,,,
OC(c1cc(C(F)(F)F)nc2c(C(F)(F)F)cccc12)C1CCCCN1 (configuration not stated) [MEFLOQUINE],,61,,1.1,,,9.9,,,,,,,,,,,
C[C@H]1[C@H](OC(=O)CCC(=O)O)O[C@@H]2O[C@@]3(C)CC[C@H]4[C@H](C)CC[C@@H]1[C@@]24OO3 [ARTESUNATE],,37,,,,,,,,,,,,,,,6.8,0.55
O=C(Cn1cnc2cccnc2c1=O)[C@H]1NCC[C@@H]1O,8.96,63,450,1.2,8.44,8.51,7.1,8.39,8.64,> 10,8.68,8.74,,,,,,
O=C(Cn1cnc2cccnc2c1=O)[C@H]1NCC[C@H]1O,7.94,,,,7.54,7.70,,7.49,7.66,,7.88,7.79,,,,,,
O=C(Cn1cnc2ccccc2c1=O)[C@H]1NCC[C@@H]1O,8.85,10,100,1.7,8.25,8.41,9.9,8.10,8.35,,8.51,8.55,,,,,,
O=C(C[C@@H]1NCCC[C@H]1O)Cn1cnc2ccccc2c1=O [FEBRIFUGINE],,3,35,2.3,8.38,8.70,12,8.27,8.68,,8.51,,,,,,,
O=C(Cn1cnc2cccnc2c1=O)[C@H]1NCC[C@@H]1OCc1ccccc1,9.70,147,250,0.19,9.89,9.62,1.7,9.48,9.77,,10.10,9.68,71,80,100,25,,
O=C(Cn1cnc2ccncc2c1=O)[C@H]1NCC[C@@H]1O,9.00,47,350,1,8.39,8.55,7.5,8.52,8.66,> 10,8.47,8.85,,,,,,
CCN(CC)Cc1cc(Nc2ccnc3cc(Cl)ccc23)ccc1O,7.80,,,,8.06,7.67,,7.82,8.04,,8.12,8.31,,,,,,
CCN(CC)CCCC(C)Nc1ccnc2cc(Cl)ccc12 (configuration not stated) [CHLOROQUINE],,,,4.5,,,40,,,,,,,,,,,
CC(C)O[C@H]1CCN[C@@H]1C(=O)Cn1cnc2cccc(C(F)(F)F)c2c1=O,9.27,104,250,0.23,9.17,9.21,2.4,9.41,9.11,,9.51,9.44,,,,,,
O=C(Cn1cnc2cccnc2c1=O)[C@@H]1NCC[C@H]1O,9.00,,,,8.43,8.48,,8.40,8.62,,8.70,8.72,,,,,,
